Experimental data taken from PubChem BioAssay.
Activity calls are given as the source filed them.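 How the source made its calls, unless noted: active means inhibition of the reporter signal at or above 50%; inactive means inhibition below 50%.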

Tests used:
[1] = inhibitors of TNFa-induced NFkB p65 translocation, primary screen, imaging, HUVEC, MLSMR starter and 10KST1 sets (AID 438;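 active means inhibition above 20% together with a positive visual image hit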;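 further: compound added about 3h40 before a 20 min TNFalpha stimulation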;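 on inhibition: signal is the nuclear over cytoplasmic p65 intensity ratio per well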); conditions: HUVEC TNFa-induced p65 nuclear translocation; cell count: measured here: nuclei count (cytotoxicity indicator), at 2.08 µM; inhibition: at 2 µM, stronger effect = higher value, 0% TNFa-plus-vehicle, 100% no-TNFa wells
[2] = reduction of polyQ htt aggregates in cells – imaging, exon1htt(103Q)mCFP cells, high-content imaging, primary screen (AID 483;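 active means visual image review flags a hit and inhibition of aggregation exceeds 20%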;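 further: compound exposure lasted 3 days before fixation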;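 on nuclei count: percent of the per-plate median nuclei count of sample wells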); conditions: exon1htt(103Q)mCFP cell line, aggregate imaging, at 2 µM; inhibition of aggregation: stronger effect = higher value; nuclei count: measured here: cell count, toxicity
[3] = endothelial E-selectin expression blockers – imaging, HUVEC, immunofluorescence, MLSMR starter and 10KST1 sets, primary screen (AID 487;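 active means visually confirmed hit in the image check and inhibition above 20%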;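 on inhibition: signal is fraction of cell area covered by stained E-selectin grains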;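 on nuclei count: 100% = median nuclei count of all wells on the same plate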); conditions: HUVEC TNFalpha-induced E-selectin immunofluorescence imaging, at 2 µM; inhibition: stronger effect = higher value; nuclei count: measured here: cell number, toxicity
[4] = target: Voltage-gated potassium channel subunit beta-2 (Rattus norvegicus) (UniProt P62483); assay: inhibitors of rat Kvbeta2 reductase activity – biochemical, NADPH fluorescence, primary screen (AID 622;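 active means fluorescence slope higher than the sample average by over 3 SD, cut at about -0.22 in these data, passing the limit was not always enough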;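 further: slope of raw intensity against log time taken from 70 to 1610 s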); conditions: recombinant KvBeta, 4-cyanobenzaldehyde reduction, at 10 µM, stronger effect = higher value
[5] = target: Voltage-gated potassium channel subunit beta-2 (Rattus norvegicus) (UniProt P62483); assay: enhancers of rat Kvbeta2 NADPH turnover – biochemical, NADPH fluorescence, primary screen (AID 623;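 active means NADPH fluorescence slope more negative than the mean of all samples by about 3 SD, 99.7% confidence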;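 further: fluorescence intensity change per second fitted from 20 to 320 s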); conditions: Recombinant KvBeta, NADPH fluorescence decrease slope, 10 min; at 10 µM; stronger effect = lower value
[6] = target: Muscarinic acetylcholine receptor M4 (Homo sapiens) (UniProt P08173); assay: M4-linked GIRK flux change, two-sided – cell-based, HEK293 M4/GIRK, thallium flux, BTC-AM, M4 allosteric agonist project, primary screen (AID 625;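 active means fluorescence slope after compound addition differing from the mean of all tested samples at 99.7% confidence, mostly higher but some lower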;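 further: thallium influx through GIRK channels coupled to M4 in HEK293 cells with BTC-AM dye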); conditions: at 10 µM, actives lie on both sides
Method in brief: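 Material – HEK293 cells with M4 receptor and GIRK channels · Buffer or medium – pH 7.3 thallium assay buffer · Doses – one dose, 10 µM final · Timing – cells overnight at 37 °C, BTC-AM loading 1 h, reads 2 min total · Measured by – kinetic fluorescence with BTC-AM dye · Controls – carbachol and DMSO controls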

[7] = blockers of RIG-like receptor reporter activation – cell-based, Sendai virus stimulus, luciferase, 10K MLSCN set, TLR/RLR signaling modifier project, primary screen (AID 602276;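 active means inhibition at or above 50% at 10 µM; inactive means inhibition below 50%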;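 further: firefly luciferase from ISG56 promoter only with Renilla not read in this screen; 0% = Sendai virus plus DMSO and 100% = medium plus DMSO without virus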); conditions: HEK293 RL24 IRF3 luciferase reporter, at 10 µM, stronger effect = higher value
[8] = TLR3 IRF3 reporter activation blockers – cell-based, poly I:C stimulus, luciferase, 10K MLSCN set, primary screen (AID 602277); conditions: HEK293-TLR3 RL24 IRF3 luciferase reporter, at 10 µM, stronger effect = higher value

Sequence of Voltage-gated potassium channel subunit beta-2 (Rattus norvegicus) (P62483 whole entry, looked up): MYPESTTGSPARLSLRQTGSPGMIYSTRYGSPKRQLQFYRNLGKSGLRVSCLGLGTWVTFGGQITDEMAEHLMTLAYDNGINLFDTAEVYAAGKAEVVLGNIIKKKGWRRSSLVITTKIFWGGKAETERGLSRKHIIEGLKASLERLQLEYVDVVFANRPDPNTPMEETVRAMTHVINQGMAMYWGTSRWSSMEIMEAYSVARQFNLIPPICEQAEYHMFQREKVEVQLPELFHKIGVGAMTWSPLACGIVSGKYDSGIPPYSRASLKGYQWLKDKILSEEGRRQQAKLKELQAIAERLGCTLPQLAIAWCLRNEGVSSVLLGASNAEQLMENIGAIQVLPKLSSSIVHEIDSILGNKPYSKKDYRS
Sequence of Muscarinic acetylcholine receptor M4 (Homo sapiens) (P08173 whole entry, looked up): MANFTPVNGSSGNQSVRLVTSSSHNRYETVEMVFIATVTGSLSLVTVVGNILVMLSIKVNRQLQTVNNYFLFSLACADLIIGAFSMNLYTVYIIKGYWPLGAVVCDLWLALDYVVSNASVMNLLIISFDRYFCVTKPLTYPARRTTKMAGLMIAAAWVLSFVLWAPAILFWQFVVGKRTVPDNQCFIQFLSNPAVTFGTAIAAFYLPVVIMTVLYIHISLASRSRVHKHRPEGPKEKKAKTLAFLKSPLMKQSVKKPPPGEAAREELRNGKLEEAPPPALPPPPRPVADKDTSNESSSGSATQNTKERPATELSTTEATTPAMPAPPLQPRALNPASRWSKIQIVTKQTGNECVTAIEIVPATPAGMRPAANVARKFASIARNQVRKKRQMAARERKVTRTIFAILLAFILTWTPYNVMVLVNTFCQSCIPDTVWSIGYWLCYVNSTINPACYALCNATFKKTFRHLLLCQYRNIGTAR

Structure (SMILES)	cell count [1]	inhibition [1]	inhibition of aggregation [2]	nuclei count [2]	inhibition [3]	nuclei count [3]	fluorescence slope [4]	NADPH fluorescence slope [5]	fluorescence slope [6]	inhibition [7]	inhibition [8]
Cc1ccc(CNC(=O)CSc2n[nH]c(N)n2)cc1	498	-7.2% (inactive)	20% (inactive)	44.8%	-21.8% (inactive)	136%	-0.579 (inactive)	-6.4e-05 (inactive)	0.00347 (inactive)	15.9% (inactive)	20.6% (inactive)
COc1ccc(-c2cc(C(F)F)n3ncc(C(=O)NCC4CCCO4)c3n2)cc1 (stereo not drawn)	244	4.7% (inactive)	-15.8% (inactive)	78.7%	-51% (inactive)	108%	-0.000811 (active)	-2.9e-05 (inactive)	0.00542 (inactive)	20.7% (inactive)	11.4% (inactive)
Cc1ccc(C)c(SCC(=O)Nc2nnc(-c3ccccc3)o2)c1	395	-16.8% (inactive)	-12.6% (inactive)	99.9%	-16.3% (inactive)	124%	-0.586 (inactive)	-3.2e-05 (inactive)	0.00772 (inactive)	13.5% (inactive)	19.4% (inactive)
c1ccc(-c2n[nH]c3ccccc23)cc1	708	-3% (inactive)	13.9% (inactive)	116%	-13.1% (inactive)	106%	-0.55 (inactive)	-5.6e-05 (inactive)	0.00778 (inactive)	-14% (inactive)	-30% (inactive)
O=C(O)CCCNS(=O)(=O)c1ccc(NCc2ccccc2)c(C(=O)O)c1	687	6.7% (inactive)	2.8% (inactive)	87.1%	7% (inactive)	91.1%	-0.343 (inactive)	-5e-05 (inactive)	0.00502 (inactive)	10.5% (inactive)	10.3% (inactive)
COCCCNC(=O)CCc1nc(-c2ccccc2Cl)no1	476	8.6% (inactive)	-10.1% (inactive)	95.7%	-130% (inactive)	132%	-0.556 (inactive)	-9.5e-06 (inactive)	0.00327 (inactive)	17.7% (inactive)	23.4% (inactive)
O=C(O)CSc1ccc2ccccc2n1	418	3.6% (inactive)	1.4% (inactive)	106%	15.7% (inactive)	102%	-0.525 (inactive)	-3.7e-05 (inactive)	0.00444 (inactive)	19% (inactive)	23.8% (inactive)
Cc1ccc(S(=O)(=O)N2CCCC2)cc1S(=O)(=O)N1CCCC1	698	-9% (inactive)	-7.5% (inactive)	111%	10.3% (inactive)	116%	-0.609 (inactive)	-1.2e-05 (inactive)	0.00607 (inactive)	13.4% (inactive)	12.9% (inactive)
